From ChEMBL document CHEMBL3046214, “Friedelane triterpenes from Celastrus vulcanicola as photosynthetic inhibitors” (J Agric Food Chem, 2010)
Calls of active or inactive are those of the source. No cut-off for these calls is given here.

Legend:
[1] = test system: Physalis ixocarpa; test: Inhibition of photosynthetic efficiency in Physalis ixocarpa intact leaves assessed as effect on OJIP transients at 100 uM measured 24 hr post compound application; type: functional, organism-based
How it was run: (§1)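 P. ixocarpa plants sprayed 15 days after emergence (greenhouse, 25-30 °C; 20 mM DMSO stock diluted into 0.05% Tween-20; vehicle-sprayed controls). Leaves dark-adapted 15 min, then excited with 650 nm red LED light at 3000 μmol photons m-2 s-1. Chl a OJIP transients recorded with a Handy PEA at room temperature. PI(abs) is normalized to control; K-, J- and I-bands come from variable fluorescence difference curves; five replicates.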

[2] = test system: Spinacia oleracea; test: Effect on photosynthesis efficiency in Spinacia oleracea (spinach) leaves freshly lysed chloroplasts assessed as change in chlorophyll a fluorescence at 150 to 450 uM; type: functional
How it was run: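 Freshly lysed spinach thylakoids (20 μg Chl) were placed on filter paper with a dot-blot apparatus and dipped in 3 mL basal electron transport medium without MV, containing compound. After 5 min dark adaptation, fluorescence was excited with 3000 μmol m-2 s-1 650 nm LED light (2 s pulse) at room temperature. Wt = (Ft−F0)/(FJ−F0), difference from control used for K-band; five replicates.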

[3] = test system: Lolium perenne; test: Effect on photosynthetic efficiency in Lolium perenne (perennial ryegrass) assessed as increase in PI(abs) transients at 100 uM measured 72 hr post compound application; type: functional
How it was run: (§2)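 Greenhouse L. perenne sprayed 18 days after emergence (20 mM DMSO stock diluted into 0.05% Tween-20; vehicle-sprayed controls). Leaves dark-adapted 15 min, then excited with 3000 μmol photons m-2 s-1 red light (650 nm) from three LEDs. OJIP transients recorded at room temperature with a Handy PEA. PI(abs) and other parameters are shown on radar plots normalized to control.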

[4] = test system: Lolium perenne; test: Inhibition of photosynthetic efficiency in Lolium perenne (perennial ryegrass) at 200 uM measured 24 to 72 hr post compound application; type: functional; how it was run: as §2
[5] = test system: Lolium perenne; test: Effect on biomass production in Lolium perenne (perennial ryegrass) assessed as plant dry weight at 100 uM measured 14 days post compound application relative to untreated control; type: functional
How it was run: (§3)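 Greenhouse-grown plants (pots, watered daily, 25 to 30 °C) of similar size, sprayed at 15 (P. ixocarpa) or 18 (L. perenne) days after emergence. Compound taken from a 20 mM DMSO stock into aqueous 0.05% w/v Tween-20; controls were sprayed with water containing the same DMSO and Tween-20. Plants harvested at ground level, oven-dried at 65 °C to constant weight, then weighed.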

[6] = test system: Physalis ixocarpa; test: Inhibition of photosynthetic efficiency in Physalis ixocarpa intact leaves assessed as increase in chlorophyll a fluorescence transients at 100 uM measured 48 hr post compound application; type: functional; design: scale not given: the % may be the effect or the level left; how it was run: as §1
[7] = test system: Lolium perenne; test: Effect on biomass production in Lolium perenne (perennial ryegrass) assessed as plant dry weight at 200 uM measured 14 days post compound application relative to untreated control; type: functional; how it was run: as §3
[8] = test system: Physalis ixocarpa; test: Inhibition of photosynthetic efficiency in Physalis ixocarpa intact leaves assessed as reduction in PI(abs) level at 200 uM measured 48 hr post compound application; type: functional; how it was run: as §1
[9] = test system: Physalis ixocarpa; test: Effect on biomass production in Physalis ixocarpa assessed as plant dry weight at 100 uM measured 14 days post compound application relative to untreated control; type: functional; how it was run: as §3
[10] = test system: Physalis ixocarpa; test: Inhibition of photosynthetic efficiency in Physalis ixocarpa intact leaves assessed as increase in chlorophyll a fluorescence transients at 100 uM measured 72 hr post compound application; type: functional, organism-based; how it was run: as §1
[11] = test system: Physalis ixocarpa; test: Inhibition of photosynthetic efficiency in Physalis ixocarpa intact leaves assessed as reduction in PI(abs) level at 100 uM measured 48 hr post compound application; type: functional; how it was run: as §1
[12] = test system: Lolium perenne; test: Inhibition of photosynthetic efficiency in Lolium perenne (perennial ryegrass) assessed as effect on OJIP transients at 200 uM measured 72 hr post compound application; type: functional, organism-based; how it was run: as §2
[13] = test system: Lolium perenne; test: Effect on photosynthetic efficiency in Lolium perenne (perennial ryegrass) assessed as increase in OJIP transients at 100 uM measured 72 hr post compound application; type: functional; how it was run: as §2
[14] = test system: Spinacia oleracea; test: Inhibition of photophosphorylation in Spinacia oleracea (spinach) leaves chloroplasts by titrimetry; type: functional; conditions: read-out: I50
How it was run: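 Intact spinach chloroplasts (20 μg Chl/mL) were osmotically broken in 3 mL of weakly buffered medium: 100 mM sorbitol, 10 mM KCl, 5 mM MgCl2, 0.5 mM KCN, 1 mM tricine-KOH pH 8.0, 50 μM MV and 1 mM ADP. ATP synthesis was taken from the medium alkalization rate in the linear part of illumination, calibrated by HCl back-titration, as μmol ATP (mg Chl)-1 h-1. I50 was obtained from concentration-activity plots; three replicates.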

[15] = test system: Physalis ixocarpa; test: Effect on biomass production in Physalis ixocarpa assessed as plant dry weight at 200 uM measured 14 days post compound application relative to untreated control; type: functional; how it was run: as §3
[16] = test system: Spinacia oleracea; test: Inhibition of uncoupled electron transport from water to MV in Spinacia oleracea (spinach) leaves chloroplasts at 50 to 300 uM using Clark type electrode system based method; type: functional, organism-based
How it was run: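 Water-to-MV electron transport measured with a Clark electrode in the basal medium (20 μg Chl/mL, 50 μM MV, 15 mM tricine-KOH pH 8.0, 1 min illumination), with 6 mM NH4Cl added as uncoupler.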

[17] = test system: Lolium perenne; test: Inhibition of photosynthetic efficiency in Lolium perenne (perennial ryegrass) assessed as effect on OJIP transients at 100 uM measured 24 to 48 hr post compound application; type: functional, organism-based; how it was run: as §2
[18] = test system: Spinacia oleracea; test: Increase in Magnesium-transporting ATPase activity in Spinacia oleracea (spinach) leaves chloroplasts thylakoids at 300 uM
How it was run: (§4)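 Spinach chloroplasts were isolated in 350 mM sorbitol, 5 mM ascorbate, 20 mM MES pH 6.5, centrifuged at 3000g for 60 s, washed, and resuspended in 35 mM HEPES pH 7.6. Light-triggered Mg2+-ATPase activity of thylakoid membranes was measured as released inorganic phosphate. Ammonium chloride served as positive control.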

[19] = test system: Spinacia oleracea; test: Inhibition of basal electron transport from water to MV in Spinacia oleracea (spinach) leaves chloroplasts at 50 to 300 uM using Clark type electrode system based method; type: functional, organism-based
[20] = test system: Spinacia oleracea; test: Increase in Magnesium-transporting ATPase activity in Spinacia oleracea (spinach) leaves chloroplasts thylakoids at 200 uM; how it was run: as §4
[21] = test system: Spinacia oleracea; test: Inhibition of phosphorylating noncyclic electron transport from water to MV in Spinacia oleracea (spinach) leaves chloroplasts at 50 to 300 uM using Clark type electrode system based method; type: functional
How it was run: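 Clark-electrode measurement of water-to-MV electron flow in the basal medium (sorbitol, KCl, MgCl2, 0.5 mM KCN, 50 μM MV, 15 mM tricine-KOH pH 8.0; 20 μg Chl/mL; 1 min light), with 1 mM ADP and 3 mM KH2PO4 added.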

[22] = test system: Spinacia oleracea; test: Increase in Magnesium-transporting ATPase activity in Spinacia oleracea (spinach) leaves chloroplasts thylakoids at 100 uM; how it was run: as §4
[23] = test system: Physalis ixocarpa; test: Inhibition of photosynthetic efficiency in Physalis ixocarpa intact leaves assessed as reduction in chlorophyll a fluorescence transients at 200 uM measured 48 hr post compound application; type: functional; how it was run: as §1

C[C@H]1[C@@H](O)CC[C@@H]2[C@]1(C)CC[C@H]1[C@@]2(C)CC[C@@]2(C)[C@@H]3CC(C)(C)CC[C@]3(C)CC[C@]12C [EPIFRIEDELINOL]
inhibition [1]: inactive | Activity [2]: Active | Activity [3]: 10% | inhibition at 200 µM [4]: 12% | Activity [5]: 79.6% | Activity [6]: 10% | Activity [7]: 91.2% | inhibition at 200 µM [8]: 15% | Activity [9]: 23.2% | Activity [10]: Active | inhibition at 100 µM [11]: 40% | inhibition [12]: inactive | Activity [13]: 20% | IC50 [14]: 82 µM | Activity [15]: 101.3% | inhibition [16]: inactive | inhibition [17]: inactive | Activity [18]: 123% | inhibition [19]: inactive | Activity [20]: 112% | inhibition [21]: inactive | Activity [22]: 110% | inhibition at 200 µM [23]: 10%

C[C@H]1C(=O)CC[C@@H]2[C@]1(C)CC[C@H]1[C@@]2(C)CC[C@@]2(C)[C@@H]3CC(C)(C)CC[C@]3(C)CC[C@]12C [FRIEDELINE]
IC50 [14]: 182 µM

C[C@H]1C(=O)CC[C@@H]2[C@]1(C)CC[C@H]1[C@@]2(C)CC[C@@]2(C)[C@@H]3C[C@](C)(C(=O)O)CC[C@]3(C)CC[C@]12C [MAYTENOIC ACID]
IC50 [14]: 269 µM
